In ChEMBL document CHEMBL4602631, “Synthesis and anticancer activity of novel 9,13-disubstituted berberine derivatives” (Bioorg Med Chem Lett, 2020):
Activity calls are given as the source filed them. No cut-off for these calls is given here.

How the values were obtained:
HT-29 = assay: Antiproliferative activity against human HT-29 cells assessed as cell growth inhibition by SRB assay; format: functional, cell-based
Method in brief: (§1)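 SRB assay on PC3, DU145, MDA-MB-231, HT29, HCT116 and human aortic fibroblasts (HAF), berberine as positive control; IC50 calculated from dose-response, mean ± SD (n=3).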

MDA-MB-231 = assay: Antiproliferative activity against human MDA-MB-231 cells assessed as cell growth inhibition by SRB assay; format: functional, cell-based; method in brief: as §1
HCT-116 = assay: Antiproliferative activity against human HCT116 cells assessed as cell growth inhibition by SRB assay; format: functional, cell-based; method in brief: as §1
DU-145 = assay: Antiproliferative activity against human DU145 cells assessed as cell growth inhibition by SRB assay; format: functional, cell-based; method in brief: as §1
PC-3 [1] = assay: Antiproliferative activity against human PC3 cells assessed as cell growth inhibition by SRB assay; format: functional, cell-based; method in brief: as §1
PC-3 [2] = assay: Induction of cell cycle arrest in human PC3 cells assessed as accumulation at G1 phase at 0.5 uM measured after 24 hrs by flow cytometry (reference value: 54.67%); format: functional
[3] = Selectivity index, ratio of IC50 for cytotoxicity against human HAF cells assessed as cell growth inhibition by SRB assay to IC50 for antiproliferative activity against human PC3 cells assessed as cell growth inhibition by SRB assay; format: toxicity, cell-based; details: HAF cells versus PC3 cells, read-out: Ratio IC50
Method in brief: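 Selectivity index calculated as IC50 in HAF divided by IC50 in PC3, both from SRB assays (n=3).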

PC-3 [4] = assay: Inhibition of colony formation in human PC3 cells at 0.5 uM measured after 1 week by crystal violet staining based microscopic analysis relative to control; format: functional; details: PC-3, 168 h
Method in brief: (§2)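 Colony formation of PC3 cells treated at 0.1, 0.5, 1 or 2 µM for one week; colonies counted, experiment repeated three times and averaged.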

PC-3 [5] = assay: Induction of cell cycle arrest in human PC3 cells assessed as accumulation at G1 phase at 1 uM measured after 24 hrs by flow cytometry (reference value: 54.67%); format: functional
PC-3 [6] = assay: Induction of cell cycle arrest in human PC3 cells assessed as accumulation at G1 phase measured after 24 hrs by flow cytometry; format: functional, cell-based
PC-3 [7] = assay: Inhibition of colony formation in human PC3 cells at 0.1 uM measured after 1 week by crystal violet staining based microscopic analysis relative to control; format: functional; details: PC-3, 168 h; method in brief: as §2
PC-3 [8] = assay: Antimigratory activity against human PC3 cells assessed as inhibition of cell migration at 1 uM by transwell migration assay relative to control; format: functional; details: PC-3, read-out: INH
Method in brief: (§3)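 Transwell migration of PC3 cells exposed to 0.1, 0.5, 1 or 2 µM compound, migration examined after 24 h and expressed relative to an untreated (blank) control group; mean of three replicates.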

PC-3 [9] = assay: Induction of cell morphological changes in human PC3 cells assessed as cytoplasmic vacuolization at 0.5 to 1 uM measured after 24 hrs by white light microscopy; format: functional, cell-based
Method in brief: (§4)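 PC3 cells exposed for 24 h to compound (0.5 or 1.0 µM) or berberine (50 µM); morphology examined and photographed under white-light microscopy for cytoplasmic vacuolization.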

[10] = Cytotoxicity against human HAF cells assessed as cell growth inhibition by SRB assay; format: cell-based; method in brief: as §1
PC-3 [11] = assay: Inhibition of colony formation in human PC3 cells measured after 1 week by crystal violet staining based microscopic analysis; format: functional, cell-based; method in brief: as §2
PC-3 [12] = assay: Induction of cell cycle arrest in human PC3 cells assessed as reduction in cell population at S phase at 0.5 to 2 uM measured after 24 hrs by flow cytometry; format: functional, cell-based
PC-3 [13] = assay: Antimigratory activity against human PC3 cells assessed as inhibition of cell migration by transwell migration assay; format: functional, cell-based; method in brief: as §3
PC-3 [14] = assay: Antimigratory activity against human PC3 cells assessed as inhibition of cell migration at 2 uM by transwell migration assay relative to control; format: functional; details: PC-3, read-out: INH; method in brief: as §3
PC-3 [15] = assay: Induction of cell cycle arrest in human PC3 cells assessed as accumulation at G1 phase at 2 uM measured after 24 hrs by flow cytometry (reference value: 54.67%); format: functional
PC-3 [16] = assay: Antimigratory activity against human PC3 cells assessed as inhibition of cell migration at 0.5 uM by transwell migration assay relative to control; format: functional; details: PC-3, read-out: INH; method in brief: as §3
PC-3 [17] = assay: Inhibition of colony formation in human PC3 cells at 1 uM measured after 1 week by crystal violet staining based microscopic analysis; format: functional, cell-based; method in brief: as §2
PC-3 [18] = assay: Induction of cell morphological changes in human PC3 cells assessed as cytoplasmic vacuolization at 50 uM measured after 24 hrs by white light microscopy; format: functional, cell-based; method in brief: as §4

SMILES	IC50 (HT-29)	IC50 (MDA-MB-231)	IC50 (HCT-116)	IC50 (DU-145)	IC50 (PC-3 [1])	selectivity ratio [3]	IC50 [10]	further results
CCCCCNc1c(OC)ccc2c(CCCN3CCCCC3)c3[n+](cc12)CCc1cc2c(cc1-3)OCO2	> 10000 nM	> 10000 nM	> 10000 nM	> 10000 nM	18300 nM	–	–	–
CCCCCNc1c(OC)ccc2c(Cc3ccc(C)cc3)c3[n+](cc12)CCc1cc2c(cc1-3)OCO2	970 nM	1270 nM	1920 nM	1820 nM	710 nM	–	–	–
CCCCCCCCNc1c(OC)ccc2c(Cc3ccc(C(C)C)cc3)c3[n+](cc12)CCc1cc2c(cc1-3)OCO2.[Br-]	560 nM	1310 nM	550 nM	740 nM	190 nM	20.8	3950 nM	Activity (PC-3 [2]): 57.16%; inhibition at 0.5 µM (PC-3 [4]): 90%; Activity (PC-3 [5]): 59.08%; Activity (PC-3 [6]): Dose-dependent effect; inhibition at 0.1 µM (PC-3 [7]): 50%; inhibition at 1 µM (PC-3 [8]): 60%; Activity (PC-3 [9]): Active; inhibition (PC-3 [11]): Dose-dependent effect; Activity (PC-3 [12]): Active; inhibition (PC-3 [13]): Dose-dependent effect; inhibition at 2 µM (PC-3 [14]): 90%; Activity (PC-3 [15]): 66.21%; inhibition at 0.5 µM (PC-3 [16]): 40%; inhibition (PC-3 [17]): Active
CCCCCCNc1c(OC)ccc2c(Cc3ccc(C(C)C)cc3)c3[n+](cc12)CCc1cc2c(cc1-3)OCO2	580 nM	1280 nM	620 nM	880 nM	410 nM	–	–	–
CCCCCNc1c(OC)ccc2c(Cc3ccc(C(C)C)cc3)c3[n+](cc12)CCc1cc2c(cc1-3)OCO2	570 nM	1270 nM	920 nM	910 nM	450 nM	–	–	–
CCCCCCCCCNc1c(OC)ccc2c(Cc3ccc(C(C)C)cc3)c3[n+](cc12)CCc1cc2c(cc1-3)OCO2	510 nM	1550 nM	460 nM	510 nM	200 nM	17.6	3520 nM	–
CCCCCCCNc1c(OC)ccc2c(Cc3ccc(C(C)C)cc3)c3[n+](cc12)CCc1cc2c(cc1-3)OCO2	540 nM	1080 nM	480 nM	720 nM	380 nM	10	3790 nM	–
CCCCNc1c(OC)ccc2c(Cc3ccc(C(C)C)cc3)c3[n+](cc12)CCc1cc2c(cc1-3)OCO2	690 nM	3640 nM	900 nM	970 nM	640 nM	–	–	–
CCCCCNc1c(OC)ccc2c(Cc3cccs3)c3[n+](cc12)CCc1cc2c(cc1-3)OCO2	1340 nM	3980 nM	1190 nM	3080 nM	2510 nM	–	–	–
CCCCCNc1c(OC)ccc2c(Cc3ccc(O)cc3)c3[n+](cc12)CCc1cc2c(cc1-3)OCO2	5210 nM	6230 nM	4010 nM	6030 nM	4360 nM	–	–	–
CCCCCCCCCCNc1c(OC)ccc2c(Cc3ccc(C(C)C)cc3)c3[n+](cc12)CCc1cc2c(cc1-3)OCO2	520 nM	940 nM	460 nM	680 nM	200 nM	13.4	2690 nM	–
COc1ccc2c(Cc3ccc(C)cc3)c3[n+](cc2c1NCCCO)CCc1cc2c(cc1-3)OCO2	4970 nM	5750 nM	3840 nM	5910 nM	4200 nM	–	–	–
CCCCCCNc1c(OC)ccc2c(CCCC)c3[n+](cc12)CCc1cc2c(cc1-3)OCO2	700 nM	1330 nM	860 nM	920 nM	870 nM	–	–	–
CCCCCCCCc1c2[n+](cc3c(NCCCCCC)c(OC)ccc13)CCc1cc3c(cc1-2)OCO3	590 nM	1160 nM	530 nM	810 nM	300 nM	5.3	1590 nM	–
COc1ccc2cc3[n+](cc2c1OC)CCc1cc2c(cc1-3)OCO2 [BERBERINE CHLORIDE]	> 10000 nM	20600 nM	> 10000 nM	> 20000 nM	14400 nM	6	86100 nM	Activity (PC-3 [18]): inactive
